In the library only some 2.4% were active in any assay of this set; here they are far more common.
NPY Y1 blocker: NPY-Y1 receptor antagonists, primary screen, cell-based; HEK293-CNG Y1 cells, membrane potential fluorescence; NPY at EC95, then isoproterenol; Neuropeptide Y receptor type 1 (Homo sapiens), P25929; inhibition, % at 3.6 µM; AID 1040, 2008; 1% of 200,000 active;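 active = inhibition above the campaign mean inhibition of all tested compounds plus 3 SD, cut at about 20% in these data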;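 note: 0% = DMSO wells given NPY plus isoproterenol and 100% = isoproterenol alone without NPY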
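Test system: HEK293 cells co-expressing NPY Y1 receptor and cyclic-nucleotide gated channel; Also added: NPY (25 nM), isoproterenol (1 µM), Ro 20-1724 (25 µM); Compound dosing: one concentration, 3.6 µM, in 0.4% DMSO; Timing: dye 3 h, compound 60 min room temperature, stimulation 45 min; Technique: Membrane-potential fluorescent dye readout.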
NPY2 pot ag: NPY-Y2 potentiators or agonists, primary screen, cell-based. 0.45% of 220,000 active. Neuropeptide Y receptor type 2 (Homo sapiens), P49146. activation, % at 3.6 µM. AID 1359, 2008. cells expressing NPY-Y2, potentiator/agonist read-out; in the data active = activation above about 27%;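 note: cells stimulated with NPY near EC25 plus isoproterenol at EC100; 0% = vehicle plus submaximal agonist and 100% = vehicle plus saturating agonist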
S1P4 antag: S1P4 receptor antagonists, primary screen, cell-based; Sphingosine 1-phosphate receptor 4 (Homo sapiens), O95977; AID 1510, 2009; 0.26% of 220,000 active; S1P4-expressing cells, antagonist mode, reporter read-out; inhibition, % at 4.98 µM; in the data active = inhibition above about 29%;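 note: 0% = wells stimulated with agonist and 100% = vehicle wells without agonist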
Target sequence (O95977 whole entry, looked up): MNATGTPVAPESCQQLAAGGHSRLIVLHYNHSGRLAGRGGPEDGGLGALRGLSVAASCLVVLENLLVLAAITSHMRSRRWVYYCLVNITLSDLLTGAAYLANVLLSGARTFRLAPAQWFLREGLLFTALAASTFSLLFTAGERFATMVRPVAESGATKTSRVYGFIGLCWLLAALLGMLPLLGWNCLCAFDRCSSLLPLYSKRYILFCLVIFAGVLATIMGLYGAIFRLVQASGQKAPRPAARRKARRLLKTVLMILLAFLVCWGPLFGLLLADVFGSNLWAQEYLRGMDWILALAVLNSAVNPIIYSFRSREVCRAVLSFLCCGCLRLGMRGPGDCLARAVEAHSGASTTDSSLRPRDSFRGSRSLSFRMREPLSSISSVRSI
S1P4 agonist: S1P4 receptor agonists, primary screen, cell-based; 0.35% of 220,000 active; S1P4-expressing cell line, agonist reporter assay; AID 1509, 2009; activation, % at 4.98 µM; in the data active = activation above about 11%;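 note: 0% = DMSO vehicle and 100% = reference agonist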
NPY Y2 blocker: NPY-Y2 receptor antagonists, primary screen, cell-based. Neuropeptide Y receptor type 2 (Homo sapiens), P49146. NPY-Y2 expressing cells, antagonist mode. inhibition, % at 2.7 µM. 0.99% of 140,000 active; in the data active = inhibition above about 17%;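 note: 0% = vehicle with agonist challenge and 100% = reference antagonist with challenge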
NPY1 pot ag: NPY-Y1 receptor potentiators or agonists, primary screen, cell-based; NPY-Y1 expressing cells, potentiator/agonist activation; activation, % at 3.6 µM; 0.37% of 220,000 active; in the data active = activation above about 33%, passing the limit was not always enough;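 note: cells stimulated with NPY at EC10 then isoproterenol at EC100; 0% = low agonist plus stimulus and 100% = saturating agonist plus stimulus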
S1P4 ag conf: S1P4 receptor agonists, retest, confirmation, cell-based, high throughput | shares compounds with S1P4 agonist | S1P4 agonist cell-based reporter assay | activation, % at 4.98 µM | 7% of 740 active; in the data active = activation above about 12%;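 note: 0% = vehicle and 100% = full reference agonist response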
S1P1 ag: S1P1 receptor agonists, human, counter-screen for S1P4 agonist project, cell-based | shares compounds with S1P4 agonist | S1P1 agonist cell-based assay, activation | activation, % at 4.98 µM | 4% of 740 active | AID 1563, 2009; in the data active = activation above about 21%;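 note: 0% = vehicle wells and 100% = reference agonist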
Numbers without * were called inactive.

How did Cc1nccc2[nH]c(=O)c(C(=O)NC(C)CCc3ccccc3)cc12 (configuration not stated) do in these assays?
NPY Y1 blocker: 0; NPY2 pot ag: -5; S1P4 antag: -7; S1P4 agonist: 24*; NPY1 pot ag: 2; S1P4 ag conf: -3; S1P1 ag: -4

Results for COc1cccc(NC(=S)N(CCc2c(C)[nH]c3ccccc23)Cc2cccs2)c1 ?
NPY Y1 blocker: -3; NPY2 pot ag: 10; S1P4 antag: -8; S1P4 agonist: 16*; NPY Y2 blocker: 0; NPY1 pot ag: -1; S1P4 ag conf: -2; S1P1 ag: -2

What do the screens show for `Cc1ccc(C(C(=O)NC(C)(C)C)N(Cc2cccs2)C(=O)c2ccc3c(c2)OCCO3)cc1` (configuration not stated)?
NPY Y1 blocker: 7; NPY2 pot ag: 4; S1P4 antag: 0; S1P4 agonist: -1; NPY Y2 blocker: 2; NPY1 pot ag: 1

What do the screens show for `O=C(CN1CCN(Cc2ccc(Cl)cc2)C1=O)NCc1cccs1`?
NPY Y1 blocker: 6; NPY2 pot ag: 3; S1P4 antag: -2; S1P4 agonist: -1; NPY1 pot ag: 7

What do the screens show for `O=C(N/N=C\c1ccc(O)c([N+](=O)[O-])c1)c1ccccc1-n1cccc1`?
NPY Y1 blocker: -1; NPY2 pot ag: 7; S1P4 antag: -26; S1P4 agonist: 16*; NPY Y2 blocker: 0; NPY1 pot ag: 10; S1P4 ag conf: -2; S1P1 ag: 1

What do the screens show for `Cn1c(=O)c([N+](=O)[O-])c(NCc2ccccc2Cl)c2ccccc21`?
NPY2 pot ag: -12; S1P4 antag: -12; S1P4 agonist: 1; NPY1 pot ag: 10

How did COc1ccc(OC)c(/C=N/NC(=O)Cc2nc3ccccc3[nH]2)c1 do in these assays?
NPY Y1 blocker: 3; NPY2 pot ag: -10; S1P4 antag: -27; S1P4 agonist: 12*; NPY Y2 blocker: 3; NPY1 pot ag: -9; S1P4 ag conf: -2; S1P1 ag: -8

What do the screens show for `COc1cc([N+](=O)[O-])ccc1NC(=S)Nc1cccc(C(=O)O)c1`?
NPY Y1 blocker: 3; NPY2 pot ag: 4; S1P4 antag: -9; S1P4 agonist: 3; NPY Y2 blocker: 1; NPY1 pot ag: 15

What do the screens show for `O=C(Cc1nc2ccccc2[nH]1)N/N=C/c1ccccc1`?
NPY Y1 blocker: 0; NPY2 pot ag: 11; S1P4 antag: -17; S1P4 agonist: 7; NPY Y2 blocker: 0; NPY1 pot ag: -2

Results for CCCn1c(SCC(=O)Nc2ccc3c(c2)CCC3)n[nH]c1=O ?
NPY Y1 blocker: -1; NPY2 pot ag: 2; S1P4 antag: 2; S1P4 agonist: 16*; NPY Y2 blocker: 2; NPY1 pot ag: 2; S1P4 ag conf: -1; S1P1 ag: -8

How did COc1ccc(OCCOCCOc2ccc(C)cc2[N+](=O)[O-])cc1 do in these assays?
NPY Y1 blocker: 9; NPY2 pot ag: -12; S1P4 antag: -19; S1P4 agonist: 30*; NPY Y2 blocker: 4; NPY1 pot ag: -27; S1P4 ag conf: 0; S1P1 ag: -5

Results for O=C(CNC(=O)c1ccccc1F)N/N=C/c1cc(Br)ccc1OCc1ccccc1 ?
NPY Y1 blocker: 7; NPY2 pot ag: -11; S1P4 antag: -7; S1P4 agonist: 4; NPY Y2 blocker: 6; NPY1 pot ag: -35

How did COCC(=O)Nc1nnc(Cc2ccc(OC)c(OC)c2)s1 do in these assays?
NPY Y1 blocker: 1; NPY2 pot ag: 12; S1P4 antag: -1; S1P4 agonist: 0; NPY Y2 blocker: -2; NPY1 pot ag: 0

What do the screens show for `O=C(Nc1ccc(Cl)cc1F)c1ccc(COc2c(F)c(F)c(F)c(F)c2F)o1`?
NPY Y1 blocker: 15; NPY2 pot ag: -20; S1P4 antag: 22; S1P4 agonist: 0; NPY Y2 blocker: 16; NPY1 pot ag: -21

How did COC(=O)c1cc(Cl)c(NC(=O)/C=C/c2ccc(OC)cc2)cc1OC do in these assays?
NPY Y1 blocker: -1; NPY2 pot ag: 14; S1P4 antag: -20; S1P4 agonist: 1; NPY Y2 blocker: 2; NPY1 pot ag: 26

Results for N#Cc1c(N2CCN(C(=O)c3ccccc3Cl)CC2)nc(-c2ccccc2)c2c1CCCC2 ?
NPY Y1 blocker: 6; NPY2 pot ag: 1; S1P4 antag: -5; S1P4 agonist: 3; NPY Y2 blocker: 7; NPY1 pot ag: 5

Results for NS(=O)(=O)c1ccc(CNC(=S)Nc2ccc(Cl)c(Cl)c2)cc1 ?
NPY Y1 blocker: -1; NPY2 pot ag: 3; S1P4 antag: -3; S1P4 agonist: -1; NPY1 pot ag: 15

Results for Cc1ccc(S(=O)(=O)ON=C2CCN(S(=O)(=O)c3ccccc3)CC2)cc1 ?
NPY Y1 blocker: 3; NPY2 pot ag: -24; S1P4 antag: -12; S1P4 agonist: -1; NPY Y2 blocker: -1; NPY1 pot ag: -6

How did O=C(Nc1ccc2oc(-c3ccncc3)nc2c1)c1ccc(F)cc1 do in these assays?
NPY Y1 blocker: -4; NPY2 pot ag: 7; S1P4 antag: -11; S1P4 agonist: 20*; NPY1 pot ag: 12; S1P4 ag conf: -2; S1P1 ag: 0

Results for Cc1ccc(NC(=O)c2ccc(OC(=O)CCN3C(=O)c4ccccc4C3=O)cc2)cc1 ?
NPY Y1 blocker: -1; NPY2 pot ag: 5; S1P4 antag: 1; S1P4 agonist: 11*; NPY Y2 blocker: 3; NPY1 pot ag: 1; S1P4 ag conf: 1; S1P1 ag: -7

What do the screens show for `CN(C1=C(N2CCCCC2)C(=O)c2ccccc2C1=O)c1ccccc1`?
NPY Y1 blocker: -5; NPY2 pot ag: 37*; S1P4 antag: -30; S1P4 agonist: 12*; NPY Y2 blocker: -14; NPY1 pot ag: 44*; S1P4 ag conf: -2; S1P1 ag: -5

How did O=S(=O)(c1ccccc1)c1ccc(C(F)(F)F)cn1 do in these assays?
NPY Y1 blocker: 1; NPY2 pot ag: 15; S1P4 antag: 6; S1P4 agonist: 35*; NPY1 pot ag: 13; S1P4 ag conf: -3; S1P1 ag: -4

How did CCOC(=O)C1=C(c2ccccc2)NC(N)=NC1c1ccc(OCc2ccc(C(=O)OC)cc2)cc1 (configuration not stated) do in these assays?
NPY2 pot ag: -17; S1P4 antag: 6; S1P4 agonist: 0; NPY1 pot ag: 5

Results for C/C(=N\NC(=O)C(C)n1nc(C)c([N+](=O)[O-])c1C)c1ccccc1O (configuration not stated) ?
NPY Y1 blocker: -3; NPY2 pot ag: -15; S1P4 antag: -13; S1P4 agonist: 103*; NPY Y2 blocker: -1; NPY1 pot ag: -10; S1P4 ag conf: -1; S1P1 ag: 10
